Laboratory results reported in ChEMBL document CHEMBL1255169, “Synthesis, structure-affinity relationships, and radiolabeling of selective high-affinity 5-HT4 receptor ligands as prospective imaging probes for positron emission tomography” (J Med Chem, 2010).

Key:
[1] = molecular target: Sodium-dependent dopamine transporter (Homo sapiens, UniProt Q01959); assay: Binding affinity to human DAT
[2] = molecular target: Alpha-1D adrenergic receptor (Homo sapiens, UniProt P25100); assay: Binding affinity to human adrenergic Alpha-1D receptor
[3] = molecular target: Mu-type opioid receptor (Homo sapiens, UniProt P35372); assay: Binding affinity to human mu opioid receptor
[4] = molecular target: T1, Alpha-1A adrenergic receptor (Homo sapiens, UniProt P35348); assay: Binding affinity to human adrenergic alpha1A receptor
T1 sequence (P35348 whole entry): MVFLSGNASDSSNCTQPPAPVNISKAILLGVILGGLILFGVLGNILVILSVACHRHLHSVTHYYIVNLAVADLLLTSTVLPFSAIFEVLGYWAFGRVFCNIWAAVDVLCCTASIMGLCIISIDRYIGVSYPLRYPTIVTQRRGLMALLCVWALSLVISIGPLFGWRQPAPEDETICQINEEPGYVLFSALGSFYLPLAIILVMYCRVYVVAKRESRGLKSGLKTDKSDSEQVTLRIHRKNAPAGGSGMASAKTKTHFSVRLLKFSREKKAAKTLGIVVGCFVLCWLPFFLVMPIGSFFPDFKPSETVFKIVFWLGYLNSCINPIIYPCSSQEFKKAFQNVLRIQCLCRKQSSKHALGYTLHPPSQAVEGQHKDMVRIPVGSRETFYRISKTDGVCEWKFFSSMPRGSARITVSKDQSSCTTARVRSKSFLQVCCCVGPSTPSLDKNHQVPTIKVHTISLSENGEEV

[5] = molecular target: T2, Alpha-2B adrenergic receptor (Homo sapiens, UniProt P18089); assay: Binding affinity to human adrenergic alpha2B receptor
T2 sequence (P18089 whole entry): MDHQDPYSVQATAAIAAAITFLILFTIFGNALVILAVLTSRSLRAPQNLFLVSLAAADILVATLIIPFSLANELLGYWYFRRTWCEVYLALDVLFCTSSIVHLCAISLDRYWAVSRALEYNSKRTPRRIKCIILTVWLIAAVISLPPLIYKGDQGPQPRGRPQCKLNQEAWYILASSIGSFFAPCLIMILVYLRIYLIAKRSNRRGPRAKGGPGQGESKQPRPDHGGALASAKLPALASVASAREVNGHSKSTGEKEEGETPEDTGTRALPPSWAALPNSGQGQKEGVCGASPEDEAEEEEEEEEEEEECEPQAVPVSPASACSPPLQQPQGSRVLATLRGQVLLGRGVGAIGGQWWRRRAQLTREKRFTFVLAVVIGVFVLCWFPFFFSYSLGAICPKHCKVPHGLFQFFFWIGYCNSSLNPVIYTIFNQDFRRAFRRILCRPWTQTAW
Summary of the method: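 Radioligand binding run by the NIMH Psychoactive Drug Screening Program as part of a broad receptor and binding-site panel, which included α1A, α1B, α1D and α2A–C subtypes. Affinity is expressed as Ki.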

[6] = molecular target: Histamine H1 receptor (Cavia porcellus, UniProt P31389); assay: Binding affinity to guinea pig histamine H1 receptor
[7] = molecular target: Beta-2 adrenergic receptor (Rattus norvegicus, UniProt P10608); assay: Binding affinity to rat adrenergic beta2 receptor
Beta-2 adrenergic receptor, sequence (P10608 whole entry): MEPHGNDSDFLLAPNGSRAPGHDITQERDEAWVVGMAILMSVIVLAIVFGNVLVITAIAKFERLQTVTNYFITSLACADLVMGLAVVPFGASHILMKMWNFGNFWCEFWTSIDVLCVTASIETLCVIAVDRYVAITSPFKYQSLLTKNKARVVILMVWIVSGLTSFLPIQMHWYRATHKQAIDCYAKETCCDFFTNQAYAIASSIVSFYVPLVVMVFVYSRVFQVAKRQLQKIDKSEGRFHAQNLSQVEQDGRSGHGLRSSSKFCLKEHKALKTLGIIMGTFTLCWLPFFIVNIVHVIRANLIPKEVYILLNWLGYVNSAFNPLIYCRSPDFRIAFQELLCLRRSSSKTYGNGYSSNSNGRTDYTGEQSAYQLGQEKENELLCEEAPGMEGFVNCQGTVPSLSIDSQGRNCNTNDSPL

[8] = molecular target: GABA-A receptor; agonist GABA site; assay: Binding affinity to human GABAA receptor; assay type: protein-complex assay
[9] = molecular target: 5-hydroxytryptamine receptor 4 (Cavia porcellus, UniProt O70528); assay: Displacement of [3H]GR113808 from 5HT4 receptor in guinea pig striatal membranes; assay type: cell membranes, Striatum, Membrane
[10] = molecular target: Muscarinic acetylcholine receptor M3 (Homo sapiens, UniProt P20309); assay: Binding affinity to human muscarinic M3 receptor
Muscarinic acetylcholine receptor M3, sequence (P20309 whole entry): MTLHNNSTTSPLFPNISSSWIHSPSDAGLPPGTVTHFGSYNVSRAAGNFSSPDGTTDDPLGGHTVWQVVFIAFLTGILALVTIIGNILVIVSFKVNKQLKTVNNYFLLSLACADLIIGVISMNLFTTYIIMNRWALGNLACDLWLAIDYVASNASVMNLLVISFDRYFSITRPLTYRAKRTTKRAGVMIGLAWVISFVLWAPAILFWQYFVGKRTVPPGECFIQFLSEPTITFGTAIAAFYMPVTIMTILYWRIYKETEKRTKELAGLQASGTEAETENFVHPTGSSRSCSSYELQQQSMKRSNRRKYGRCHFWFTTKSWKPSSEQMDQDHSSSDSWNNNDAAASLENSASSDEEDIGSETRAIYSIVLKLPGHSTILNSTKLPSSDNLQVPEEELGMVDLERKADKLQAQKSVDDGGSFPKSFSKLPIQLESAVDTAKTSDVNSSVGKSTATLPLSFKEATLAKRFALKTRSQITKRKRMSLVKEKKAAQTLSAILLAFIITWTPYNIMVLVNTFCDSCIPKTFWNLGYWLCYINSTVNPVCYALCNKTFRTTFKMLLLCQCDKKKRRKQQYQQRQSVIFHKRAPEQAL

[11] = molecular target: Delta-type opioid receptor (Homo sapiens, UniProt P41143); assay: Binding affinity to human delta opioid receptor
[12] = molecular target: Histamine H2 receptor (Cavia porcellus, UniProt P47747); assay: Binding affinity to guinea pig histamine H2 receptor
[13] = molecular target: 5-hydroxytryptamine receptor 3A (Homo sapiens, UniProt P46098); assay: Binding affinity to human 5-HT3 receptor
[14] = molecular target: Sodium-dependent serotonin transporter (Homo sapiens, UniProt P31645); assay: Binding affinity to human SERT
Sodium-dependent serotonin transporter, sequence (P31645 whole entry): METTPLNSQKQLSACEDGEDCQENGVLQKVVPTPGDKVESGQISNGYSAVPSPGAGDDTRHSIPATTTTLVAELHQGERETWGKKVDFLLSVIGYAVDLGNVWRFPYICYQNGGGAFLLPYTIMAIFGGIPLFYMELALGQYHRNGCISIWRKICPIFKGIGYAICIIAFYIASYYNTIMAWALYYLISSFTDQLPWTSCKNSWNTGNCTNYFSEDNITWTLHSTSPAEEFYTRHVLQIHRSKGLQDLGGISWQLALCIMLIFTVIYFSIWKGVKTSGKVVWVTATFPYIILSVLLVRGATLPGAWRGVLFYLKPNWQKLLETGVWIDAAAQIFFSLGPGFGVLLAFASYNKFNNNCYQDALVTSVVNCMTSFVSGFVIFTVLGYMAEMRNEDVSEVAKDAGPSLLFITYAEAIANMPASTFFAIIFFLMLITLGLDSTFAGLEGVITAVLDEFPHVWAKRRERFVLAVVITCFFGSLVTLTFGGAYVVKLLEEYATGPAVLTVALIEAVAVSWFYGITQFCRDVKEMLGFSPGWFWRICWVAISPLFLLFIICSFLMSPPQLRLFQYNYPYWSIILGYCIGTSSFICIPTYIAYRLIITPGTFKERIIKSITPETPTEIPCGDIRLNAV

[15] = molecular target: Muscarinic acetylcholine receptor M4 (Homo sapiens, UniProt P08173); assay: Binding affinity to human muscarinic M4 receptor
Muscarinic acetylcholine receptor M4, sequence (P08173 whole entry): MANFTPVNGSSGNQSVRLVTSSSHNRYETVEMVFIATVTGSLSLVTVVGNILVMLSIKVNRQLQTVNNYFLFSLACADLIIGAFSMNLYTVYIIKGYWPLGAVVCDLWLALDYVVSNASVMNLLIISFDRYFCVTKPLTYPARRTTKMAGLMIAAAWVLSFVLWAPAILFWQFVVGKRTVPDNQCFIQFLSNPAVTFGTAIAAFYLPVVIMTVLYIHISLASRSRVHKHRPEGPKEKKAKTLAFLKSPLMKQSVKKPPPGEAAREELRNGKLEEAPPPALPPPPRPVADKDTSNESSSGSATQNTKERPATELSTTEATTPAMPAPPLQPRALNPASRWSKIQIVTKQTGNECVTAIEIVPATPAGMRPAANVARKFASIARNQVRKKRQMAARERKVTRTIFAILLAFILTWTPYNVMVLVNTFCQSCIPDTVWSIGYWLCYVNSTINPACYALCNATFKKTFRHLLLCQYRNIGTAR

[16] = molecular target: 5-hydroxytryptamine receptor 7 (Homo sapiens, UniProt P34969); assay: Binding affinity to human 5-HT7 receptor
5-hydroxytryptamine receptor 7, sequence (P34969 whole entry): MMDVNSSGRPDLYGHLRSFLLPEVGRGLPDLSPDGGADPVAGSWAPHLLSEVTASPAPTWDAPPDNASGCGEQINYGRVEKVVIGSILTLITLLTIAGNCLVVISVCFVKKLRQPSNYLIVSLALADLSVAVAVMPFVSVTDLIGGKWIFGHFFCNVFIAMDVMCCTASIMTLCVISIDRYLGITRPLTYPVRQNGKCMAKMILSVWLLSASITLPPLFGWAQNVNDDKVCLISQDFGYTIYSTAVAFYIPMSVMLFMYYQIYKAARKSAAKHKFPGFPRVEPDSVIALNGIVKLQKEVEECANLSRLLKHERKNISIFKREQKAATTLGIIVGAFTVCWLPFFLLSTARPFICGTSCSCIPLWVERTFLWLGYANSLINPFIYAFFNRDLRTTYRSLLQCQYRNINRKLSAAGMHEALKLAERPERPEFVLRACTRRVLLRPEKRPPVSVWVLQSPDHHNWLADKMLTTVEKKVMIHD

[17] = molecular target: T3, Alpha-1B adrenergic receptor (Homo sapiens, UniProt P35368); assay: Binding affinity to human adrenergic Alpha-1B receptor
T3 sequence (P35368 whole entry): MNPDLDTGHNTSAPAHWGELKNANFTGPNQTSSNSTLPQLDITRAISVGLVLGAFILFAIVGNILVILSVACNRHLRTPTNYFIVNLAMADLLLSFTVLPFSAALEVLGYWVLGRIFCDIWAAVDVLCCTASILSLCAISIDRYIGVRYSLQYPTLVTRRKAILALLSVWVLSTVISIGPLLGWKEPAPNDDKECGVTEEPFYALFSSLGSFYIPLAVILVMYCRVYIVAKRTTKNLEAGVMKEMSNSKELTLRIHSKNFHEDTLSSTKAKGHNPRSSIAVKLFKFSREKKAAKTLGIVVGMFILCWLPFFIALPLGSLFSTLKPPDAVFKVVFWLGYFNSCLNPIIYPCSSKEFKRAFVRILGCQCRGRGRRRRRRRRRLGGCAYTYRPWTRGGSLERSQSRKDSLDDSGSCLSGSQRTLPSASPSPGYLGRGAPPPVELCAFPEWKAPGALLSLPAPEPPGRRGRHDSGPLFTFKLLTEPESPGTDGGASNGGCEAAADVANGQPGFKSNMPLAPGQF

[18] = molecular target: 5-hydroxytryptamine receptor 5A (Homo sapiens, UniProt P47898); assay: Binding affinity to human 5-HT5A receptor
[19] = molecular target: D(1A) dopamine receptor (Rattus norvegicus, UniProt P18901); assay: Binding affinity to rat dopamine D1 receptor
[20] = molecular target: Muscarinic acetylcholine receptor M5 (Homo sapiens, UniProt P08912); assay: Binding affinity to human muscarinic M5 receptor
Muscarinic acetylcholine receptor M5, sequence (P08912 whole entry): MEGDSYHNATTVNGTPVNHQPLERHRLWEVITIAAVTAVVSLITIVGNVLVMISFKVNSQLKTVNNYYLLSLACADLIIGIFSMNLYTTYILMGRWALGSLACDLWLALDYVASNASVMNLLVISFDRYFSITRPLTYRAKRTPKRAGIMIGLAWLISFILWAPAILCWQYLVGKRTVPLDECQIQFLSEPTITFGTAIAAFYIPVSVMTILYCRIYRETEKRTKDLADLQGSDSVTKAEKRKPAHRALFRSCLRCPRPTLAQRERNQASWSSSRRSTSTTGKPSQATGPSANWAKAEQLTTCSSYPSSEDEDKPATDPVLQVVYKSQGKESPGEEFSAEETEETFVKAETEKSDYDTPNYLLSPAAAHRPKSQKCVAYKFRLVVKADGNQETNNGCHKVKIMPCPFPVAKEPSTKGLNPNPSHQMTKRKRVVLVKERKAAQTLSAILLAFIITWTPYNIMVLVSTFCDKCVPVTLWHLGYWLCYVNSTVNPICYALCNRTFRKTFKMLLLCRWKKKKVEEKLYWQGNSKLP

[21] = molecular target: 5-hydroxytryptamine receptor 4 (Homo sapiens, UniProt Q13639); assay: Displacement of [3H]GR113808 from human recombinant 5HT4 receptor expressed in HEK293 cells; assay type: cell-based
5-hydroxytryptamine receptor 4 (Homo sapiens, UniProt Q13639), sequence (Q13639 whole entry): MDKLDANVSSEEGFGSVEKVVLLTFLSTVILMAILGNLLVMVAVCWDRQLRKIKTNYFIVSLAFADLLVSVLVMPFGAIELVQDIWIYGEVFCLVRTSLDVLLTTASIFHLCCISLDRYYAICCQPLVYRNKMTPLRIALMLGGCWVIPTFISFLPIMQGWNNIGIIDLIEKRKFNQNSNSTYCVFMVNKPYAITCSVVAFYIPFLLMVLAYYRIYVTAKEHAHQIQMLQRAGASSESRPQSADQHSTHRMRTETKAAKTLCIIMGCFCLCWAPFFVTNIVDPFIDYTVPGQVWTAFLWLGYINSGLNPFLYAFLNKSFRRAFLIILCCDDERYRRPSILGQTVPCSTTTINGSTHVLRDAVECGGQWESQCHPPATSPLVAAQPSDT

[22] = molecular target: Alpha-2A adrenergic receptor (Homo sapiens, UniProt P08913); assay: Binding affinity to human adrenergic alpha2A receptor
[23] = molecular target: 5-hydroxytryptamine receptor 1A (Homo sapiens, UniProt P08908); assay: Binding affinity to human 5-HT1A receptor
[24] = molecular target: Histamine H4 receptor (Cavia porcellus, UniProt Q91ZY3); assay: Binding affinity to guinea pig histamine H4 receptor
[25] = molecular target: D(2) dopamine receptor (Rattus norvegicus, UniProt P61169); assay: Binding affinity to rat dopamine D2 receptor
D(2) dopamine receptor, sequence (P61169 whole entry): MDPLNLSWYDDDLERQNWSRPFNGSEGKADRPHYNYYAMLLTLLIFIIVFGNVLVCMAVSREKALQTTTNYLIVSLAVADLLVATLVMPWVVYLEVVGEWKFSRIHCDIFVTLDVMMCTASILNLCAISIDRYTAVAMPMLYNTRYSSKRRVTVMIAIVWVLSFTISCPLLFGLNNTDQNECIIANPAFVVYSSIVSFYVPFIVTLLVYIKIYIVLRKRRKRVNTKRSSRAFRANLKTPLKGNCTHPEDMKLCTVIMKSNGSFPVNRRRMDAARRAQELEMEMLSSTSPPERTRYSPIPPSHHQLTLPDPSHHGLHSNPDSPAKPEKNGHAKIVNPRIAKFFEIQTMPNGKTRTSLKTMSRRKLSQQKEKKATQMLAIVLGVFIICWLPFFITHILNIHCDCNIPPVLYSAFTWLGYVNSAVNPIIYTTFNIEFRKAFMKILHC

[26] = molecular target: 5-hydroxytryptamine receptor 2A (Homo sapiens, UniProt P28223); assay: Binding affinity to human 5-HT2A receptor
[27] = molecular target: Beta-3 adrenergic receptor (Rattus norvegicus, UniProt P26255); assay: Binding affinity to rat adrenergic beta3 receptor
Beta-3 adrenergic receptor, sequence (P26255 whole entry): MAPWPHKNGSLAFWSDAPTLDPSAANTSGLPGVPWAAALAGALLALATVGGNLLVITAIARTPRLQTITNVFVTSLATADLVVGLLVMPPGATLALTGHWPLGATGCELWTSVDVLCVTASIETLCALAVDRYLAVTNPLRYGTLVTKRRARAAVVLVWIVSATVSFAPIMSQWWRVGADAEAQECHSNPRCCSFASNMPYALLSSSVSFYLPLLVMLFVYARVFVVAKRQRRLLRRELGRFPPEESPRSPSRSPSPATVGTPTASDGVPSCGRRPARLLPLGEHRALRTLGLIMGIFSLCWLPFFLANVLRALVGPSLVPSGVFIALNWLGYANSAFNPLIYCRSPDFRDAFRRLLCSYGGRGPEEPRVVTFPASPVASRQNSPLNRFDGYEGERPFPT

[28] = molecular target: 5-hydroxytryptamine receptor 1D (Homo sapiens, UniProt P28221); assay: Binding affinity to human 5-HT1D receptor
5-hydroxytryptamine receptor 1D, sequence (P28221 whole entry): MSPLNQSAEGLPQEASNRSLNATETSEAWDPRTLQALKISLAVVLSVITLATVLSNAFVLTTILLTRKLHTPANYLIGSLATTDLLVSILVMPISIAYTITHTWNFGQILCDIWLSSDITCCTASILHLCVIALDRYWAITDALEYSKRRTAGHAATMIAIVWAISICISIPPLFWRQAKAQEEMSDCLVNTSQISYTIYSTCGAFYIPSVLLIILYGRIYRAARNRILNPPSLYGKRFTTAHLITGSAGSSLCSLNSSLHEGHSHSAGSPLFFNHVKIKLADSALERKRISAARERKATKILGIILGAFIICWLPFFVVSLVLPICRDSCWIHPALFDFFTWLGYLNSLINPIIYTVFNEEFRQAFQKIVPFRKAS

| Structure (SMILES) | Ki [1] | Ki [2] | Ki [3] | Ki [4] | Ki [5] | Ki [6] | Ki [7] | Ki [8] | Ki [9] | Ki [10] | Ki [11] | Ki [12] | Ki [13] | Ki [14] | Ki [15] | Ki [16] | Ki [17] | Ki [18] | Ki [19] | Ki [20] | also measured |
| --- | --- | --- | --- | --- | --- | --- | --- | --- | --- | --- | --- | --- | --- | --- | --- | --- | --- | --- | --- | --- | --- |
| CCCCN1CCC(COC(=O)c2cc(Cl)c(NC)c3c2OCCO3)CC1 | 2.02 µM | 2.28 µM | > 10 µM | 0.522 µM | 0.671 µM | 2.73 µM | > 10 µM | > 10 µM | 0.000577 µM | 0.823 µM | > 10 µM | > 10 µM | 1.07 µM | 9.01 µM | 0.76 µM | 5.7 µM | > 10 µM | 8.59 µM | 2.29 µM | 0.972 µM | Ki [21]: 0.002 µM; Ki [22]: 2.24 µM; Ki [23]: 0.3 µM; Ki [24]: > 10 µM; Ki [25]: 0.22 µM; Ki [26]: 1.78 µM; Ki [27]: > 10 µM; Ki [28]: 1.3 µM |
| CCCCN1CCC(COC(=O)c2ccc(N)c(OC)c2)CC1 | > 10 µM | > 10 µM | > 10 µM | > 10 µM | > 10 µM | > 10 µM | > 10 µM | > 10 µM | 0.000738 µM | 1.1 µM | > 10 µM | > 10 µM | 3.51 µM | > 10 µM | 2.58 µM | > 10 µM | 4.23 µM | > 10 µM | > 10 µM | 4.06 µM | Ki [21]: 0.0024 µM; Ki [22]: > 10 µM; Ki [23]: > 10 µM; Ki [24]: > 10 µM; Ki [25]: > 10 µM; Ki [26]: > 10 µM; Ki [27]: > 10 µM; Ki [28]: 5.69 µM |
